# Compound activity (PubChem BioAssay)
# An excerpt weighted towards active compounds, which were near 9.2% of everything screened.
# PTEN del growth = growth suppressors of cells with PTEN tumor suppressor deletion. HCT116 PTEN-null viability, CellTiter-Glo, 60 h; active compounds read low. viability, % at 10 µM. 1.2% of 140,000 active;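 active = viability at or below a set limit, 4 SD under the median of all tested compounds, cut at about 3.7% in these data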;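 note: PTEN knockout HCT116 line with beta catenin targeted HCT116 as companion control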
# Autophagy HCS = modulators of autophagy. MEF GFP-LC3 puncta imaging; test concentration mostly 10 µM. calls only at 10 µM (by protocol). 0.98% of 190,000 active;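 active = percentage of spot-positive cells more than 3 SD above its plate mean, without a fluorescence outlier flag or 80% toxicity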;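 note: spot-positive cell cutoff set from DMSO-treated cells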
# L major viab = reduces viability of Leishmania major promastigotes; resazurin fluorescence viability; inhibition, % at 10 µM; 9% of 200,000 active; AID 1063; in the data active = inhibition above about 50%;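 note: promastigotes grown with compound for 44 hours at 28 °C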
# bCat KO growth = beta-catenin-lacking colon tumor cell growth suppression; HCT116 beta-catenin knockout viability, CellTiter-Glo, 60 h; active compounds read low; viability, % at 10 µM; 1.5% of 140,000 active;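 active = viability at or under a set limit, the compound median less 4 SD, cut at about 6% in these data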;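 note: 0% = Hyamine 1622 control at 20 µM and 100% = untreated cell control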
# Dynein transport = blocks dynein driven cargo transport along microtubules; 0.47% of 220,000 active; 3617.4 mouse cells, GR-EGFP nuclear translocation imaging; test concentration mostly 20 µM; stimulated with dexamethasone, 1 µM; active compounds read low; z-score, hits read low;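 active = plate z-score of nuclear minus cytoplasmic receptor signal below a set negative limit, without overly bright fluorescence or cell loss, cut at about -3.5 in these data, passing the limit was not always enough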;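 note: z-score of nuclear minus cytoplasmic ring GR-EGFP intensity difference per well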
#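 Buffer or medium: tet-free, stripped-serum medium; reagent: dexamethasone at 1.0 µM final, 30 min; incubation: 48 h induction, 1 h compound, 30 min dex at 37 °C; measured by: formaldehyde fixation, Hoechst nuclear stain, 10x automated fluorescence imaging; read-out: nuclear-to-cytoplasmic GR-EGFP distribution per well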
# Lmaj promast 1uM = blocks Leishmania major promastigote growth at 1 uM, repeat screen. shares compounds with L major viab. L. major promastigote growth, resazurin fluorescence, 48 h. inhibition, % at 1 µM. 13% of 1,100 active;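 active = inhibition above about 50% in both repeat tests, limit read from the data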
# An asterisk follows results filed as active; i = inactive; x = not tested or not shown; + = active, no number.
SMILES,PTEN del growth,Autophagy HCS,L major viab,bCat KO growth,Dynein transport,others
Cc1ccccc1-c1nc(CN2CCC(C(=O)O)CC2)c(C)o1,103,x,-6,107,-0.2,
COC(=O)c1ccc(CN(Cc2ccc(C(=O)OC)o2)C(C)(C)C)o1,97,i,97*,89,0.89,Lmaj promast 1uM=-12
CCC(C)C(NC(=O)C(C)NC(=O)CNC(=O)CNC(=O)OCc1ccccc1)C(=O)OC (stereo not drawn),101,i,-6,101,-0.48,
Cc1csc2c(N3CCN(C(=O)c4ccc(C(C)(C)C)cc4)CC3)ncnc12,x,x,x,x,2.4,
Cc1nccc(-c2ccc(-n3cnc4ccccc43)cc2)n1,80,i,62*,85,-0.66,Lmaj promast 1uM=-10
CC(Oc1ccc(Cl)cc1)C(=O)NCCCn1ccnc1 (stereo not drawn),99,i,-3,84,-0.049,
CC1(C)CC(=O)C2=C(C1)N(c1ccc(F)cc1)C(=O)C2(NC(=O)c1ccccc1)C(F)(F)F (stereo not drawn),103,i,-3,97,0.006,
Oc1c(C=NCc2ccccc2)sc2ccccc12,x,i,56*,x,-0.78,Lmaj promast 1uM=-9
Fc1cc(Cl)ccc1NC(=S)NCCN1CCOCC1,x,i,11,x,-0.78,
COc1ccc(CCN2CCC(Nc3nc4ccccc4n3Cc3ccc(F)cc3)CC2)cc1,1.2*,i,100*,1.0*,1.3,
O=C(N/N=C/C=C\c1ccco1)c1ccccn1,x,x,x,x,1.1,
CC(C)(C)c1cc(CSC(=S)NC2CCS(=O)(=O)C2)c(Br)c(C(C)(C)C)c1 (stereo not drawn),x,i,95*,x,1.9,Lmaj promast 1uM=8
O=C1NCC(c2ccccc2)C1C(=O)N/N=C\c1ccc(-c2ccc(Cl)c(Cl)c2)o1 (stereo not drawn),81,i,59*,86,-0.77,Lmaj promast 1uM=-11
CCOC(=O)c1oc2cccc(OCC(O)CNC(C)C)c2c1C (stereo not drawn),25,i,101*,41,-0.5,Lmaj promast 1uM=-11
S=c1[nH]nc(-c2cc(-c3ccco3)[nH]n2)n1-c1cccc2ccccc12,78,i,98*,80,0.63,Lmaj promast 1uM=2
CCCCN(C(=N)N1CCCCC1)c1nc(C)c([N+](=O)[O-])c(=O)[nH]1,97,i,-1,95,1.4,
c1cncc(-c2nnc(-c3cccnc3)nn2)c1,1.6*,i,97*,1.7*,-0.053,Lmaj promast 1uM=-22
CCOC(=O)c1cc[nH]c1CC(=O)NC,x,x,x,x,-0.26,
O=[N+]([O-])c1ccc(/C=N/n2cnc3ccccc32)s1,3.0*,i,100*,2.4*,-1,
C1=C(CCNCC2CCCCC2)CCCC1,59,i,92*,64,0.12,Lmaj promast 1uM=47
CCN1CCc2c(C#N)c(N3CCOCC3)nc(NCc3ccccc3)c2C1,63,i,21,82,-0.53,
O=C/C(=C\Nc1ccccn1)c1nc2cc(Cl)ccc2o1,81,i,72*,85,-1.1,Lmaj promast 1uM=-1
CCN(CC)c1ccc(NC(=O)CN2CCN(S(=O)(=O)c3cc(Cl)ccc3OC)CC2)cc1,66,i,54*,65,0.18,Lmaj promast 1uM=66*
COc1cc(/C=N/NC(=O)/C(=C/c2ccccc2)CCO)ccc1O,95,i,-2,92,0.02,
O=C1CCC([N+](=O)[O-])C(c2cccc(Br)c2)N1 (stereo not drawn),97,i,54*,92,0.51,Lmaj promast 1uM=-10
SMILES,PTEN del growth,Autophagy HCS,L major viab,bCat KO growth,Dynein transport,others
COc1cc(C2Nc3cccc4cccc(c34)N2)ccc1OC(C)=O,94,i,14,89,-0.27,
O=C(O)CCC(=O)N1CC=C(c2ccccc2)CC1,76,i,63*,65,0.34,Lmaj promast 1uM=-7
CCC(=O)c1ccc(-c2ccccc2)cc1,90,i,2,80,2,
COc1ccc2nc(N=NC3=C(O)CC(C)(C)CC3=O)sc2c1,x,i,-6,x,-0.68,
Cc1ccc(CNC(=O)c2cn(C3CCCCC3)c(=O)c3c2c2ccccc2n3C)o1,68,i,53*,82,1.1,Lmaj promast 1uM=-20
CCc1nnc(NC(=O)CSc2nnc(-c3ccc(O)cc3)n2C)s1,x,i,3,x,1.1,
Cc1c(NC(=S)NC(=O)c2sc3ccccc3c2Cl)cccc1C(=O)O,x,i,-4,x,-1.3,
CCOc1ccc(C(=O)NNC2CC(=O)N(CCc3ccccc3)C2=O)cc1OC (stereo not drawn),98,i,63*,91,1.6,
CCOC(=O)C(=O)Nc1ncc(Cl)s1,x,x,x,x,-0.21,
Cc1cc(C2C(C#N)=C(N)Oc3n[nH]c(C)c32)c(C)s1 (stereo not drawn),71,i,33,63,-0.037,
Cc1csc(=Nc2ccccc2)n1CCCN1CCCC1=O,x,i,1,x,-0.31,
Cc1nn(-c2ccccc2)c2c1C(O)n1c(nc3ccccc31)S2 (stereo not drawn),75,i,58*,74,2.2,Lmaj promast 1uM=-7
Cc1ccc(NC(=O)CSc2nnc(C)c(=O)[nH]2)cc1C,x,i,-5,x,-0.33,
COCC(C)n1c(C)cc(C(=O)CSc2nc3ccccc3c(=O)[nH]2)c1C (stereo not drawn),58,i,-8,63,-0.74,
Cc1ccc(C)c(NC(=S)N2CCCCCC2)c1,101,i,-6,92,x,
FC(F)(F)c1nc2ccccc2n2c(-c3c(Cl)cccc3Cl)nnc12,87,i,57*,93,0.13,Lmaj promast 1uM=-5
CC(C)NS(=O)(=O)c1ccc(OCC(=O)NCC2CCCO2)c(Cl)c1 (stereo not drawn),95,i,-5,95,-0.39,
C=C(C)CNC(=S)N/N=C/c1ccco1,x,x,x,x,0.29,
CCOC(=O)C1(Cc2ccccc2)CCN(Cc2cccc3nccnc23)CC1,x,i,44,x,-1.2,
COc1ccccc1-c1c(C(F)(F)F)oc2cc(OCC(=O)Nc3ccccc3C(F)(F)F)ccc2c1=O,84,i,-2,87,-0.19,
O=C(O)CSc1nnc(CSc2nc3ccccc3s2)n1-c1ccccc1,x,i,-7,x,0.16,
COC(=O)c1ccccc1NC(=S)NC(NC(=O)COc1ccccc1)C(Cl)(Cl)Cl (stereo not drawn),77,i,99*,75,-0.77,Lmaj promast 1uM=23
COC(=O)c1cccc(Cn2c(Cl)c(/C=N/Nc3ccccc3C)sc2=O)c1,86,i,58*,81,0.42,Lmaj promast 1uM=64*
COc1ccc(C(O)P(=O)(OCC(C)C)OCC(C)C)c(OC)c1 (stereo not drawn),81,i,65*,96,2,
c1ccc(-c2nc3cc4ccccc4cc3[nH]2)nc1,40,i,100*,40,-0.039,Lmaj promast 1uM=-5
CC1(C)CC2(CC(c3cccs3)c3cc(Cl)c(O)cc3O2)NC(=S)N1 (stereo not drawn),45,i,92*,29,-0.29,Lmaj promast 1uM=-10
